ChEMBL document CHEMBL1140054, “Phosphate prodrugs derived from N-acetylglucosamine have enhanced chondroprotective activity in explant cultures and represent a new lead in antiosteoarthritis drug discovery” (J Med Chem, 2008)

Experiments:
[1] = Chondroprotective activity in bovine articular cartilage explant cultures assessed as reduction in IL1-induced glycosaminoglycan release at 1 mM after 96 hrs; format: functional, Bos taurus
Summary of the method: (§1)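 Full-depth articular cartilage explants (50-100 mg) from mature bovine metacarpophalangeal joints; equilibrated 48 h in DMEM with 10% FCS, gentamicin, 1% HEPES, then washed in serum-free medium. Cultured in triplicate in serum-free DMEM with or without compound (10-0.1 mM); 10 ng/mL recombinant human IL-1 added to half the wells. After 96 h, media sulfated GAG measured by DMMB dye binding (A525) against shark chondroitin sulfate C standard.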

[2] = Cytotoxicity against bovine chondrocytes at 10 mM after 96 hrs by MTT cell viability assay; format: cell-based, Bos taurus; conditions: cattle, 10000 µM
Summary of the method: (§2)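 Chondrocytes isolated from mature bovine (>18 months) metacarpophalangeal cartilage by 1 h 0.1% pronase then overnight 0.04% collagenase digestion at 37 °C. Cultured 96 h in serum-free DMEM with gentamicin and 1% HEPES, with or without compound (10-0.1 mM). MTT at final 1 mg/mL for 3 h; formazan dissolved in DMSO and OD read. Viability given as % of untreated cells; n experiments from different cows, in triplicate.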

[3] = Chondroprotective activity in bovine articular cartilage explant cultures assessed as reduction in IL1-induced glycosaminoglycan release at 10 mM after 96 hrs relative to control; format: functional, Bos taurus; design: scale not given: the % may be the effect or the level left; summary of the method: as §1
[4] = Chondroprotective activity in bovine articular cartilage explant cultures assessed as reduction in IL1-induced glycosaminoglycan release at 10 mM after 96 hrs; format: functional, Bos taurus; summary of the method: as §1
[5] = Chondroprotective activity in bovine articular cartilage explant cultures assessed as reduction in IL1-induced glycosaminoglycan release at 1 mM after 96 hrs relative to control; format: functional, Bos taurus; design: scale not given: the % may be the effect or the level left; summary of the method: as §1
[6] = Cytotoxicity against bovine chondrocytes at 1 mM after 96 hrs by MTT cell viability assay; format: cell-based, Bos taurus; conditions: cattle, 1000 µM; summary of the method: as §2
[7] = Chondroprotective activity in bovine articular cartilage explant cultures assessed as reduction in IL1-induced glycosaminoglycan release at 0.1 mM after 96 hrs; format: functional, Bos taurus; summary of the method: as §1
[8] = Chondroprotective activity in bovine articular cartilage explant cultures assessed as reduction in IL1-induced glycosaminoglycan release at 0.1 mM after 96 hrs relative to control; format: functional, Bos taurus; design: scale not given: the % may be the effect or the level left; summary of the method: as §1
[9] = Cytotoxicity against bovine chondrocytes at 0.1 mM after 96 hrs by MTT cell viability assay; format: cell-based, Bos taurus; conditions: cattle, 100 µM; summary of the method: as §2

In the case of `COc1ccc(OP(=O)(N[C@@H](C)C(=O)OCc2ccccc2)OC[C@H]2OC(O)[C@H](NC(C)=O)[C@@H](O)[C@@H]2O)cc1` (some centres not stated), the “fold change (FC)” value [1] is reported as 4.2, the Activity [2] is reported as 85% and the Activity [3] is reported as 24.2%. For the same compound, the “fold change (FC)” value [4] was 2, the Activity [5] was 5.6% and the Activity [6] was 81%. The “fold change (FC)” value [7] was 4.6, the Activity [8] was -2.2% and the Activity [9] was 104%.

For `COc1ccc(OP(=O)(N[C@H](C(=O)OC2CCCCC2)C(C)C)OC[C@H]2OC(O)[C@H](NC(C)=O)[C@@H](O)[C@@H]2O)cc1` (some centres not stated), the Activity [6] was 30%, the “fold change (FC)” value [7] was 4.8 and the Activity [8] was -6.3%. The Activity [9] was 92%.

For `CC(=O)N[C@@H]1[C@@H](O)[C@H](O)[C@@H](CO)O[C@H]1O` [N-ACETYLGLUCOSAMINE], the “fold change (FC)” value [1] was 4.5, the Activity [2] was 61% and the Activity [3] was 9.3%. For the same compound, the “fold change (FC)” value [4] was 2.9, the Activity [5] was -1% and the Activity [6] was 70%. For the same compound, the “fold change (FC)” value [7] was 4.3, the Activity [8] was 5.4% and the Activity [9] was 107%.

With `COc1ccc(OP(=O)(NC(C)(C)C(=O)OCc2ccccc2)OC[C@H]2OC(O)[C@H](NC(C)=O)[C@@H](O)[C@@H]2O)cc1` (some centres not stated) the “fold change (FC)” value [1] was 4.2, the Activity [5] was -0.3% and the Activity [6] was 95%. The “fold change (FC)” value [7] was 3.4, the Activity [8] was -2.2% and the Activity [9] was 99%.

With `COc1ccc(OP(=O)(NCC(=O)OCc2ccccc2)OC[C@H]2OC(O)[C@H](NC(C)=O)[C@@H](O)[C@@H]2O)cc1` (some centres not stated) the “fold change (FC)” value [1] was 1.2, the Activity [5] was 73.6% and the Activity [6] was 100%. For the same compound, the “fold change (FC)” value [7] was 4.2, the Activity [8] was -12.2% and the Activity [9] was 99%.

With `COc1ccc(OP(=O)(N[C@H](C(=O)OCc2ccccc2)C(C)C)OC[C@H]2OC(O)[C@H](NC(C)=O)[C@@H](O)[C@@H]2O)cc1` (some centres not stated) the “fold change (FC)” value [1] was 0.9, the Activity [2] was 40% and the Activity [3] was 85.3%. For the same compound, the “fold change (FC)” value [4] was 0.5, the Activity [5] was 77.6% and the Activity [6] was 100%. For the same compound, the “fold change (FC)” value [7] was 4, the Activity [8] was 2.5% and the Activity [9] was 104%.

For `COc1ccc(OP(=O)(N[C@H](C)C(=O)OCc2ccccc2)OC[C@H]2OC(O)[C@H](NC(C)=O)[C@@H](O)[C@@H]2O)cc1` (some centres not stated), the “fold change (FC)” value [1] was 2.8, the Activity [5] was 31% and the Activity [6] was 66%. The “fold change (FC)” value [7] was 3.4, the Activity [8] was 24.3% and the Activity [9] was 96%.

With `CCOC(=O)[C@@H](NP(=O)(OC[C@H]1OC(O)[C@H](NC(C)=O)[C@@H](O)[C@@H]1O)Oc1ccc(OC)cc1)C(C)C` (some centres not stated) the “fold change (FC)” value [7] was 4.4, the Activity [8] was -21.1% and the Activity [9] was 94%.

For `COC(=O)[C@H](C)NP(=O)(OC[C@H]1OC(O)[C@H](NC(C)=O)[C@@H](O)[C@@H]1O)Oc1ccc(OC)cc1` (some centres not stated), the Activity [6] was 37%, the “fold change (FC)” value [7] was 3.9 and the Activity [8] was 15.8%. For the same compound, the Activity [9] was 97%.

In the case of `CCOC(=O)[C@H](C)NP(=O)(OC[C@H]1OC(O)[C@H](NC(C)=O)[C@@H](O)[C@@H]1O)Oc1ccc(OC)cc1` (some centres not stated), the Activity [6] is reported as 76%, the “fold change (FC)” value [7] is reported as 4.4 and the Activity [8] is reported as -1.9%. It also gave an Activity [9] of 89%.

With `COc1ccc(OP(=O)(N[C@@H](CCSC)C(=O)OCc2ccccc2)OC[C@H]2OC(O)[C@H](NC(C)=O)[C@@H](O)[C@@H]2O)cc1` (some centres not stated) the “fold change (FC)” value [1] was 1.6, the Activity [5] was 62.2% and the Activity [6] was 49%. The “fold change (FC)” value [7] was 3.8, the Activity [8] was 18% and the Activity [9] was 103%.

In the case of `COc1ccc(OP(=O)(N[C@H](C(=O)OC(C)C)C(C)C)OC[C@H]2OC(O)[C@H](NC(C)=O)[C@@H](O)[C@@H]2O)cc1` (some centres not stated), the “fold change (FC)” value [1] is reported as 3.6, the Activity [5] is reported as 12.1% and the Activity [6] is reported as 56%. For the same compound, the “fold change (FC)” value [7] was 3.2, the Activity [8] was 14% and the Activity [9] was 93%.

In the case of `CCOC(=O)CN(C)P(=O)(OC[C@H]1OC(O)[C@H](NC(C)=O)[C@@H](O)[C@@H]1O)Oc1ccc(OC)cc1` (some centres not stated), the Activity [6] is reported as 100%, the “fold change (FC)” value [7] is reported as 5.4 and the Activity [8] is reported as -16.3%. For the same compound, the Activity [9] was 100%.

With `CCOC(=O)CNP(=O)(OC[C@H]1OC(O)[C@H](NC(C)=O)[C@@H](O)[C@@H]1O)Oc1ccc(OC)cc1` (some centres not stated) the Activity [6] was 37%, the “fold change (FC)” value [7] was 3.6 and the Activity [8] was -19.3%. For the same compound, the Activity [9] was 78%.

For `COc1ccc(OP(=O)(OC[C@H]2OC(O)[C@H](NC(C)=O)[C@@H](O)[C@@H]2O)N2CCC[C@H]2C(=O)OCc2ccccc2)cc1` (some centres not stated), the “fold change (FC)” value [1] was 4.1, the Activity [2] was 63% and the Activity [3] was 65.6%. For the same compound, the “fold change (FC)” value [4] was 0.8, the Activity [5] was 2.2% and the Activity [6] was 85%. The “fold change (FC)” value [7] was 4, the Activity [8] was -21.9% and the Activity [9] was 78%.

With `COc1ccc(OP(=O)(N[C@@H](CC(C)C)C(=O)OCc2ccccc2)OC[C@H]2OC(O)[C@H](NC(C)=O)[C@@H](O)[C@@H]2O)cc1` (some centres not stated) the “fold change (FC)” value [1] was 2.6, the Activity [2] was 39% and the Activity [3] was 64%. The “fold change (FC)” value [4] was 0.9, the Activity [5] was 44.7% and the Activity [6] was 20%. For the same compound, the “fold change (FC)” value [7] was 4.1, the Activity [8] was 12.2% and the Activity [9] was 87%.

In the case of `CCCCOC(=O)[C@@H]1CCCN1P(=O)(OC[C@H]1OC(O)[C@H](NC(C)=O)[C@@H](O)[C@@H]1O)Oc1ccc(OC)cc1` (some centres not stated), the “fold change (FC)” value [7] is reported as 4.1, the Activity [8] is reported as -17.5% and the Activity [9] is reported as 98%.

With `COc1ccc(OP(=O)(N[C@@H](Cc2ccccc2)C(=O)OCc2ccccc2)OC[C@H]2OC(O)[C@H](NC(C)=O)[C@@H](O)[C@@H]2O)cc1` (some centres not stated) the Activity [2] was 49%, the Activity [3] was 2.3% and the “fold change (FC)” value [4] was 2.1.

In the case of `N[C@H]1C(O)O[C@H](CO)[C@@H](O)[C@@H]1O` (some centres not stated) [GLUCOSAMINE], the “fold change (FC)” value [1] is reported as 4.7, the Activity [2] is reported as 56% and the Activity [3] is reported as 19%. The “fold change (FC)” value [4] was 2, the Activity [5] was 3.4% and the Activity [6] was 88%. For the same compound, the “fold change (FC)” value [7] was 5.1, the Activity [8] was 0.8% and the Activity [9] was 106%.

In the case of `CC[C@H](C)[C@H](NP(=O)(OC[C@H]1OC(O)[C@H](NC(C)=O)[C@@H](O)[C@@H]1O)Oc1ccc(OC)cc1)C(=O)OCc1ccccc1` (some centres not stated), the “fold change (FC)” value [1] is reported as 1.2, the Activity [2] is reported as 56% and the Activity [3] is reported as 74.6%. The “fold change (FC)” value [4] was 0.5, the Activity [5] was 70.8% and the Activity [6] was 118%. The “fold change (FC)” value [7] was 3.9, the Activity [8] was 5.2% and the Activity [9] was 110%.
